Assay results gathered from unrelated publications.
Compare with care: the assays were run in different laboratories.

`O=C1NN=C(N=Cc2ccccc2O)C1=NNn1c(-c2ccccc2)nc2ccccc2c1=O` has an MIC of 111 µM (Staphylococcus; microbial growth, broth dilution; 24 h).
`Cc1cccc2c(C(c3ccc(/C=C/C(=O)O)s3)c3c[nH]c4c(C)cccc34)c[nH]c12` has an inhibition of 1% (KG-1; cell growth or viability; 5 µM, 48 h).
`CC(=O)NCN1N=C(C)C(=NNn2c(-c3ccccc3)nc3ccccc3c2=O)C1=O` gave an MIC of 120 µM (Staphylococcus; microbial growth, broth dilution; 24 h).
`COc1ccc(-c2c(-c3ccc(C#N)c(F)c3)nc(N3CCC(N)CC3)n(C)c2=O)cc1F` has an EC50 of 0.96 nM (MOLM-13; cell growth or viability, resazurin; 96 h).
The inhibition zone of `Clc1ccccc1C(c1ccccc1)(c1ccccc1)n1ccnc1` is reported as 24 mm (Aspergillus flavus; microbial growth, disc diffusion; 20000 µg/mL).
For `O=c1[nH]cc(F)c(=O)[nH]1`, the IC50 was 46700 nM (NRK-52E; cell growth or viability, MTT; 24 h).
For `O=C(O)C(c1c[nH]c2ccccc12)c1c[nH]c2ccccc12`, the inhibition was 23% (KG-1; cell growth or viability; 20 µM, 48 h).
The IC50 of `C[C@@H]1[C@H](O)[C@@H](C)/C=C/C=C/C=C/C=C/C=C/C=C/C=C/[C@H](O[C@@H]2O[C@H](C)[C@@H](O)[C@H](N)[C@@H]2O)C[C@@H]2O[C@](O)(C[C@@H](O)C[C@@H](O)[C@H](O)CC[C@@H](O)C[C@@H](O)CC(=O)O[C@H]1C)C[C@H](O)[C@H]2C(=O)O` is reported as 100 nM (Leishmania panamensis; parasite growth; 24 h, promastigote).
With `OC(CN1CCOCC1)(Cn1cncn1)c1ccc(F)cc1F` (stereo not shown) the MIC was 7.8 µg/mL (Aspergillus flavus; microbial growth, broth dilution; 48 h).
`COc1ccc(-c2ccc(-c3ccc(C(=N)N)nc3)s2)cc1` has a GI50 of 1840 nM (Malme-3M; cell growth or viability, SRB).
